Experiments:
Mus musculus [1] = test: Anticonvulsant activity after intraperitoneal injection into mice by using MES screen test after 0.5 hr; type: functional
Mus musculus [2] = test: Toxicity after intraperitoneal injection into mice by using toxicity screen test after 0.5 hr; type: organism-based; conditions: in vivo, ip
Procedure, shortened: (§1)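 Mice injected intraperitoneally at 30, 100 and 300 mg/kg and examined 0.5 and 4 h afterwards. Each entry is the minimum dose giving activity (MES protection, scPTZ protection, or rotorod failure for neurotoxicity) in half or more of the mice. Activity is called absent if nothing occurs at 300 mg/kg.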

Mus musculus [3] = test: Anticonvulsant activity after intraperitoneal injection into mice by using scPTZ screen after 0.5 hr; type: functional
Rattus norvegicus [4] = test: Compound was tested for anticonvulsant activity after Oral Administration into Rats by using MES screen test after 2h,dose 12.5 mg/kg; number of rats out of four which were protected; type: functional
Procedure, shortened: (§2)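 Rats received the compound orally. […] Rats were tested in the MES screen at 0.25, 0.5, 1, 2 and 4 h. Each value is the number of rats protected out of 4. The test followed NINDS procedures.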

Rattus norvegicus [5] = test: Compound was tested for anticonvulsant activity after Oral Administration into Rats by using MES screen test after 4h,dose 12.5 mg/kg; number of rats out of four which were protected; type: functional; procedure, shortened: as §2
Mus musculus [6] = test: Compound was tested for toxicity after intraperitoneal injection into mice by using toxicity screen test after 4 hr; type: organism-based; conditions: in vivo, ip; procedure, shortened: as §1
Rattus norvegicus [7] = test: Anticonvulsant activity after oral administration into rats; type: functional; design: concentration or dose not given beside the values
Rattus norvegicus [8] = test: Compound was tested for anticonvulsant activity after Oral Administration into Rats by using MES screen test after 1h,dose 12.5 mg/kg; number of rats out of four which were protected; type: functional; procedure, shortened: as §2
Mus musculus [9] = test: Anticonvulsant activity after intraperitoneal injection into mice measured in a maximal electroshock scree (MES) screen; type: functional
Rattus norvegicus [10] = test: Compound was tested for anticonvulsant activity after Oral Administration into Rats by using MES screen test after 0.25h,dose 12.5 mg/kg; number of rats out of four which were protected; type: functional; procedure, shortened: as §2
Rattus norvegicus [11] = test: Compound was tested for anticonvulsant activity after Oral Administration into Rats by using MES screen test after 1h,dose 50 mg/kg; number of rats out of four which were protected; type: functional; procedure, shortened: as §2
Rattus norvegicus [12] = test: Compound was tested for anticonvulsant activity after Oral Administration into Rats by using MES screen test after 0.5h,dose 50 mg/kg; number of rats out of four which were protected; type: functional; procedure, shortened: as §2
Rattus norvegicus [13] = test: Compound was tested for anticonvulsant activity after Oral Administration into Rats by using MES screen test after 0.25h,dose 50 mg/kg; number of rats out of four which were protected; type: functional; procedure, shortened: as §2
Rattus norvegicus [14] = test: Compound was tested for anticonvulsant activity after Oral Administration into Rats by using MES screen test after 2h,dose 50 mg/kg; number of rats out of four which were protected; type: functional; procedure, shortened: as §2
Rattus norvegicus [15] = test: Compound was tested for anticonvulsant activity after Oral Administration into Rats by using MES screen test after 4h,dose 50 mg/kg; number of rats out of four which were protected; type: functional; procedure, shortened: as §2
Mus musculus [16] = test: Anticonvulsant activity after intraperitoneal injection into mice by using scPTZ screen test after 4 hr; type: functional
Rattus norvegicus [17] = test: Compound was tested for anticonvulsant activity after Oral Administration into Rats by using MES screen test after 0.25h,dose 12.5 mg/kg; No activity was demonstarted; type: functional, organism-based; design: dose 12.5 mg/kg; procedure, shortened: as §2
Rattus norvegicus [18] = test: Compound was tested for anticonvulsant activity after Oral Administration into Rats by using MES screen test after 0.5h,dose 12.5 mg/kg; No activity was demonstarted; type: functional, organism-based; design: dose 12.5 mg/kg; procedure, shortened: as §2

C/C(=N/NC(N)=O)c1ccccc1Oc1ccccc1
Dose (Mus musculus [1]): 300 mg/kg
Dose (Mus musculus [2]): 300 mg/kg
Dose (Mus musculus [3]): 300 mg/kg

Cc1cc(Oc2ccc(/C=N/NC(N)=O)cc2)ccc1Cl
Dose (Mus musculus [1]): 30 mg/kg
Activity (Rattus norvegicus [4]): 4
Activity (Rattus norvegicus [5]): 4
Dose (Mus musculus [6]): 100 mg/kg
Activity (Rattus norvegicus [7]): 4
Activity (Rattus norvegicus [8]): 4
Dose (Mus musculus [9]): 30 mg/kg
Dose (Mus musculus [2]): 300 mg/kg
Activity (Rattus norvegicus [10]): 1
Dose (Mus musculus [3]): 300 mg/kg

CC/C(=N/NC(N)=O)c1ccccc1Oc1ccc(Br)cc1
Dose (Mus musculus [6]): 300 mg/kg

Cc1cc(I)ccc1Oc1ccc(/C=N/NC(N)=O)cc1
Dose (Mus musculus [1]): 30 mg/kg
Activity (Rattus norvegicus [4]): 4
Activity (Rattus norvegicus [5]): 4
Dose (Mus musculus [6]): 100 mg/kg
Activity (Rattus norvegicus [7]): 4
Activity (Rattus norvegicus [8]): 4
Dose (Mus musculus [9]): 30 mg/kg
Dose (Mus musculus [2]): 300 mg/kg
Activity (Rattus norvegicus [10]): 2

Cc1cc(Oc2ccc(/C=N/NC(N)=O)cc2)ccc1F
Dose (Mus musculus [1]): 30 mg/kg
Activity (Rattus norvegicus [4]): 4
Activity (Rattus norvegicus [5]): 4
Activity (Rattus norvegicus [7]): 4
Activity (Rattus norvegicus [8]): 4
Dose (Mus musculus [9]): 30 mg/kg
Dose (Mus musculus [2]): 300 mg/kg
Activity (Rattus norvegicus [10]): 2

NC(=O)N/N=C/c1ccc(Oc2ccc(Cl)cc2)cc1
Dose (Mus musculus [1]): 30 mg/kg
Activity (Rattus norvegicus [11]): 4
Activity (Rattus norvegicus [12]): 4
Activity (Rattus norvegicus [13]): 4
Activity (Rattus norvegicus [14]): 4
Activity (Rattus norvegicus [15]): 4
Dose (Mus musculus [6]): 30 mg/kg
Dose (Mus musculus [9]): 30 mg/kg
Dose (Mus musculus [2]): 300 mg/kg
Dose (Mus musculus [3]): 30 mg/kg

N=C(S)N/N=C/c1ccc(Oc2ccc(F)cc2)cc1
Dose (Mus musculus [1]): 30 mg/kg
Activity (Rattus norvegicus [4]): 3
Dose (Mus musculus [16]): 30 mg/kg
Activity (Rattus norvegicus [5]): 1
Dose (Mus musculus [6]): 30 mg/kg
Activity (Rattus norvegicus [7]): 2
Activity (Rattus norvegicus [8]): 2
Dose (Mus musculus [9]): 30 mg/kg
Activity (Rattus norvegicus [17]): No activity
Dose (Mus musculus [2]): 100 mg/kg
Dose (Mus musculus [3]): 30 mg/kg

Cc1ccc(Oc2ccc(/C=N/NC(N)=O)cc2)cc1C
Dose (Mus musculus [1]): 100 mg/kg
Activity (Rattus norvegicus [4]): 4
Activity (Rattus norvegicus [5]): 4
Dose (Mus musculus [6]): 300 mg/kg
Activity (Rattus norvegicus [7]): 2
Activity (Rattus norvegicus [8]): 4
Dose (Mus musculus [9]): 30 mg/kg
Activity (Rattus norvegicus [17]): No activity
Dose (Mus musculus [3]): 300 mg/kg

NC(=O)N/N=C/c1ccc(Oc2ccccc2Cl)cc1
Dose (Mus musculus [1]): 30 mg/kg
Activity (Rattus norvegicus [11]): 4
Activity (Rattus norvegicus [12]): 4
Dose (Mus musculus [16]): 300 mg/kg
Activity (Rattus norvegicus [13]): 3
Activity (Rattus norvegicus [14]): 4
Activity (Rattus norvegicus [15]): 4
Dose (Mus musculus [9]): 30 mg/kg
Dose (Mus musculus [2]): 300 mg/kg
Dose (Mus musculus [3]): 100 mg/kg

CCCCCCCOc1ccc(Oc2ccc(/C=N/NC(N)=O)cc2)cc1
Dose (Mus musculus [2]): 300 mg/kg

C/C(=N/NC(N)=O)c1ccccc1Oc1ccc(Cl)cc1
Dose (Mus musculus [1]): 300 mg/kg
Dose (Mus musculus [16]): 300 mg/kg
Dose (Mus musculus [6]): 300 mg/kg
Dose (Mus musculus [9]): 300 mg/kg
Dose (Mus musculus [2]): 300 mg/kg
Dose (Mus musculus [3]): 300 mg/kg

CCCCCCCCc1ccc(Oc2ccc(/C=N/NC(N)=O)cc2)cc1
Dose (Mus musculus [9]): 300 mg/kg

NC(=O)N/N=C/c1ccc(Oc2ccc(F)cc2Br)cc1
Dose (Mus musculus [1]): 100 mg/kg
Activity (Rattus norvegicus [11]): 4
Activity (Rattus norvegicus [12]): 4
Activity (Rattus norvegicus [13]): 4
Activity (Rattus norvegicus [14]): 4
Activity (Rattus norvegicus [15]): 4
Dose (Mus musculus [6]): 300 mg/kg
Dose (Mus musculus [9]): 100 mg/kg
Dose (Mus musculus [2]): 300 mg/kg
Dose (Mus musculus [3]): 300 mg/kg

CC/C(=N/NC(N)=O)c1ccccc1Oc1ccc(Cl)cc1
Dose (Mus musculus [1]): 300 mg/kg
Dose (Mus musculus [9]): 300 mg/kg

NC(=O)N/N=C/c1ccc(Oc2ccc3ccccc3c2)cc1
Activity (Rattus norvegicus [18]): No activity
Dose (Mus musculus [1]): 100 mg/kg
Activity (Rattus norvegicus [4]): 4
Dose (Mus musculus [16]): 300 mg/kg
Activity (Rattus norvegicus [5]): 4
Activity (Rattus norvegicus [8]): 3
Dose (Mus musculus [9]): 100 mg/kg
Activity (Rattus norvegicus [10]): 1

N=C(S)N/N=C/c1ccc(Sc2ccc(F)cc2)cc1
Dose (Mus musculus [1]): 100 mg/kg
Activity (Rattus norvegicus [4]): 1
Dose (Mus musculus [16]): 100 mg/kg
Activity (Rattus norvegicus [5]): 1
Dose (Mus musculus [6]): 100 mg/kg
Activity (Rattus norvegicus [7]): 1
Activity (Rattus norvegicus [8]): 2
Dose (Mus musculus [9]): 100 mg/kg
Activity (Rattus norvegicus [17]): No activity
Dose (Mus musculus [3]): 100 mg/kg

NC(=O)N/N=C\c1ccc(S(=O)(=O)c2ccccc2)cc1
Dose (Mus musculus [9]): 300 mg/kg

NC(=O)N/N=C/c1ccc(Oc2ccc(F)cc2F)cc1
Dose (Mus musculus [1]): 30 mg/kg
Activity (Rattus norvegicus [11]): 4
Activity (Rattus norvegicus [12]): 4
Activity (Rattus norvegicus [13]): 3
Activity (Rattus norvegicus [14]): 4
Activity (Rattus norvegicus [15]): 4
Dose (Mus musculus [9]): 30 mg/kg
Dose (Mus musculus [3]): 100 mg/kg

CCCc1ccccc1Oc1ccc(/C=N/NC(N)=O)cc1
Dose (Mus musculus [1]): 100 mg/kg
Activity (Rattus norvegicus [4]): 4
Activity (Rattus norvegicus [5]): 4
Activity (Rattus norvegicus [7]): 3
Activity (Rattus norvegicus [8]): 4
Dose (Mus musculus [9]): 30 mg/kg
Dose (Mus musculus [2]): 300 mg/kg
Activity (Rattus norvegicus [10]): 3

N#Cc1ccc(Oc2ccc(/C=N\NC(N)=O)cc2)cc1
Dose (Mus musculus [1]): 30 mg/kg
Activity (Rattus norvegicus [4]): 4
Dose (Mus musculus [16]): 30 mg/kg
Activity (Rattus norvegicus [5]): 4
Dose (Mus musculus [6]): 100 mg/kg
Activity (Rattus norvegicus [7]): 4
Activity (Rattus norvegicus [8]): 4
Dose (Mus musculus [9]): 30 mg/kg
Dose (Mus musculus [2]): 300 mg/kg
Activity (Rattus norvegicus [10]): 2
Dose (Mus musculus [3]): 30 mg/kg

O=CN/N=C/c1ccc(Oc2ccc(F)cc2)cc1
Dose (Mus musculus [1]): 300 mg/kg
Dose (Mus musculus [16]): 300 mg/kg
Dose (Mus musculus [6]): 300 mg/kg
Dose (Mus musculus [9]): 300 mg/kg

NC(=O)C(=O)N/N=C/c1ccc(Oc2ccc(F)cc2)cc1
Dose (Mus musculus [6]): 300 mg/kg
Dose (Mus musculus [2]): 300 mg/kg

Cc1cc(Cl)ccc1Oc1ccc(/C=N/NC(N)=O)cc1
Dose (Mus musculus [1]): 30 mg/kg
Activity (Rattus norvegicus [4]): 4
Dose (Mus musculus [16]): 30 mg/kg
Activity (Rattus norvegicus [5]): 4
Dose (Mus musculus [6]): 100 mg/kg
Activity (Rattus norvegicus [7]): 3
Activity (Rattus norvegicus [8]): 4
Dose (Mus musculus [9]): 30 mg/kg
Activity (Rattus norvegicus [17]): No activity
Dose (Mus musculus [2]): 300 mg/kg
Dose (Mus musculus [3]): 30 mg/kg

C/C(=N/NC(N)=O)c1ccccc1Oc1ccc(Br)cc1
Dose (Mus musculus [2]): 300 mg/kg

NC(=O)N/N=C/c1ccc(Oc2ccc(I)cc2)cc1
Dose (Mus musculus [1]): 30 mg/kg
Activity (Rattus norvegicus [11]): 4
Activity (Rattus norvegicus [12]): 4
Dose (Mus musculus [16]): 300 mg/kg
Activity (Rattus norvegicus [13]): 3
Activity (Rattus norvegicus [14]): 4
Activity (Rattus norvegicus [15]): 4
Dose (Mus musculus [6]): 100 mg/kg
Dose (Mus musculus [9]): 30 mg/kg
Dose (Mus musculus [2]): 300 mg/kg
Dose (Mus musculus [3]): 100 mg/kg

NC(=O)N/N=C\c1ccc(Oc2cccc(F)c2)cc1
Dose (Mus musculus [1]): 30 mg/kg
Activity (Rattus norvegicus [11]): 4
Activity (Rattus norvegicus [12]): 4
Activity (Rattus norvegicus [13]): 4
Activity (Rattus norvegicus [14]): 4
Activity (Rattus norvegicus [15]): 4
Dose (Mus musculus [6]): 300 mg/kg
Dose (Mus musculus [9]): 300 mg/kg
Dose (Mus musculus [2]): 300 mg/kg
Dose (Mus musculus [3]): 100 mg/kg

— ChEMBL document CHEMBL1129428 (J Med Chem, 1996)
